Results from ChEMBL document CHEMBL2346524, “Protein kinase inhibitor design by targeting the Asp-Phe-Gly (DFG) motif: the role of the DFG motif in the design of epidermal growth factor receptor inhibitors” (J Med Chem, 2013).

Legend:
[1] = target: Epidermal growth factor receptor (Homo sapiens, UniProt P00533, L858R); assay: Inhibition of human GST-tagged EGFR L834R mutant expressed in Sf9 cells by luminescence assay; assay type: cell-based
[2] = target: T1, Epidermal growth factor receptor (Homo sapiens, UniProt P00533); assay: Inhibition of human wild type GST-tagged EGFR kinase domain expressed in Sf9 cells by luminescence assay; assay type: cell-based
[3] = tested on: Epidermal growth factor receptor (Homo sapiens), P04626+P00533+Q15303+P21860 [UNDEFINED MUTATION]; assay: Inhibition of EGFR T766M/L834R mutant (unknown origin) at 1 uM relative to control; assay type: protein assay
Procedure, shortened: (§1)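 Single-concentration profiling at 1 μM across a 317-kinase panel that includes wild-type and mutant EGFR and HER2. Activity of each kinase is given as percent inhibition relative to control.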

[4] = tested on: Epidermal growth factor receptor (Homo sapiens), P00533 [L834R]; assay: Inhibition of EGFR L834R mutant (unknown origin) at 1 uM relative to control; assay type: protein assay; procedure, shortened: as §1
[5] = tested on: Epidermal growth factor receptor (Homo sapiens), P04626+P00533+Q15303+P21860 [UNDEFINED MUTATION]; assay: Inhibition of EGFR T766M mutant (unknown origin) at 1 uM relative to control; assay type: protein assay; procedure, shortened: as §1
[6] = tested on: Epidermal growth factor receptor (Homo sapiens), P00533 [L858R]; assay: Ratio of gefitinib IC50 to compound IC50 for human GST-tagged EGFR L834R mutant
[7] = target: Cyclin-dependent kinase 2 (Homo sapiens) (UniProt P24941); assay: Inhibition of CDK2 (unknown origin) at 1 uM relative to control; procedure, shortened: as §1
[8] = target: T1, Epidermal growth factor receptor; assay: Inhibition of wild type EGFR (unknown origin) at 1 uM relative to control; procedure, shortened: as §1
[9] = target: T1, Epidermal growth factor receptor; assay: Ratio of gefitinib IC50 to compound IC50 for human wild type GST-tagged EGFR kinase domain
[10] = target: Epidermal growth factor receptor (Homo sapiens) (UniProt P04626+P00533+Q15303+P21860); assay: Inhibition of EGFR L837Q mutant (unknown origin) at 1 uM relative to control; assay type: protein assay; procedure, shortened: as §1
[11] = organism: Homo sapiens; assay: Toxicity in human assessed as occurrence of diarrhea; assay type: organism-based; details: in vivo
[12] = organism: Homo sapiens; assay: Toxicity in human assessed as occurrence of rash; assay type: organism-based; details: in vivo

Row | IC50 [1] | IC50 [2] | Compound | also measured
1 | 52 nM | 393 nM | OC[C@@H](Nc1ncnc2oc(-c3ccccc3)c(-c3ccccc3)c12)c1ccccc1 | 
2 | 339 nM | 2990 nM | C[C@@H](Nc1ncnc2oc(-c3ccccc3)c(-c3ccccc3)c12)c1ccccc1 | 
3 | 486 nM | 4330 nM | CN(C)CCCCCC(=O)Nc1cccc(-c2c(-c3ccccc3)oc3ncnc(N[C@H](CO)c4ccccc4)c23)c1 | 
4 | 2 nM | 8 nM | CN(C)CCC(=O)Nc1cccc(-c2c(-c3ccccc3)oc3ncnc(N[C@H](CO)c4ccccc4)c23)c1 | inhibition [3]: 80%; inhibition [4]: 100%; inhibition [5]: 50%; Ratio IC50 [6]: 7; inhibition [7]: -4%; inhibition [8]: 99%; Ratio IC50 [9]: 4; inhibition [10]: 106%
5 | 44 nM | 352 nM | OC[C@@H](Nc1ncnc2oc(-c3ccccc3)c(-c3ccoc3)c12)c1ccccc1 | 
6 | 4 nM | 34 nM | CN(C)CCCCC(=O)Nc1cccc(-c2c(-c3ccccc3)oc3ncnc(N[C@H](CO)c4ccccc4)c23)c1 | 
7 |  |  | CN(C)C/C=C/C(=O)Nc1cc2c(Nc3ccc(F)c(Cl)c3)ncnc2cc1O[C@@H]1CCOC1 | Activity [11]: 95%; Activity [12]: 62%
8 | 34 nM | 29 nM | CN(C)CCCC(=O)Nc1cccc(-c2c(-c3ccccc3)oc3ncnc(N[C@H](CO)c4ccccc4)c23)c1 | 
9 | 23 nM | 179 nM | CC(=O)Nc1ccc(-c2c(-c3ccccc3)oc3ncnc(N[C@H](CO)c4ccccc4)c23)cc1 | 
10 | 168 nM | 589 nM | OC[C@@H](Nc1ncnc2oc(-c3ccccc3)c(Cl)c12)c1ccccc1 | 
11 | 73 nM | 434 nM | OC[C@@H](Nc1ncnc2oc(-c3ccccc3)c(-c3ccco3)c12)c1ccccc1 | 
12 | 1450 nM | 7890 nM | COC(=O)[C@@H](Nc1ncnc2oc(-c3ccccc3)c(-c3ccccc3)c12)c1ccccc1 | 
13 | 22 nM | 203 nM | Nc1cccc(-c2c(-c3ccccc3)oc3ncnc(N[C@H](CO)c4ccccc4)c23)c1 | 
14 | > 25000 nM | > 25000 nM | CC(C)CCCC(=O)Nc1cccc(-c2c(-c3ccccc3)oc3ncnc(N[C@H](CO)c4ccccc4)c23)c1 | 
15 | 4 nM | 48 nM | CN(C)CC(=O)Nc1cccc(-c2c(-c3ccccc3)oc3ncnc(N[C@H](CO)c4ccccc4)c23)c1 | 
16 | 49 nM | 820 nM | O=[N+]([O-])c1cccc(-c2c(-c3ccccc3)oc3ncnc(N[C@H](CO)c4ccccc4)c23)c1 | 
17 | > 10000 nM | > 10000 nM | CC[C@@H](Nc1ncnc2oc(-c3ccccc3)c(-c3ccccc3)c12)c1ccccc1 | 
18 | 29 nM | 218 nM | CC(=O)Nc1cccc(-c2c(-c3ccccc3)oc3ncnc(N[C@H](CO)c4ccccc4)c23)c1 | 
